Measurements published in ChEMBL document CHEMBL1154198, “Chemical genetics of Plasmodium falciparum” (Nature, 2010).

How the values were obtained:
[1] = test system: Leishmania major; test: ST_JUDE: Cytotoxicity using Alamar Blue to measure viability of Leishmania major; assay type: functional, organism-based
Outline: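 L. major promastigotes; drug susceptibility read with Alamar Blue.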

[2] = test system: Plasmodium falciparum; test: ST_JUDE: Cytotoxicity against Plasmodium falciparum K1; assay type: functional, organism-based
Outline: (§1)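 Asexual P. falciparum grown in human erythrocytes, exposed to compounds for 72 h, and growth read as the DNA quantity in treated versus control cultures. Dose-response run at 12 concentrations from 10 μM to 5 nM.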

[3] = ST_JUDE: Cytotoxicity using luciferase to measure ATP as an indicator of the viability of human epithelial embryonic kidney cells (HEK293); assay type: toxicity, cell-based
[4] = test system: Plasmodium falciparum; test: ST_JUDE: Cytotoxicity against Plasmodium falciparum D10 transfected with yeast DHOD; assay type: functional, organism-based
[5] = test system: Plasmodium falciparum; test: ST_JUDE: Cytotoxicity against Plasmodium falciparum W2; assay type: functional, organism-based
[6] = test system: Toxoplasma gondii; test: ST_JUDE: Growth inhibition of to Toxoplasma gondii, in human U-2OS cells, as measured by luciferase.; assay type: functional, organism-based; conditions: RH, U2OS
Outline: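 T. gondii parasites engineered to express luciferase; drug sensitivity read by luminescence.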

[7] = test system: Trypanosoma brucei; test: ST_JUDE: Cytotoxicity using luciferase to measure ATP as an indicator of the viability of Trypanosoma brucei; assay type: functional, organism-based
[8] = test system: Plasmodium falciparum; test: ST_JUDE: Plasmodium falciparum K1 EC50 (uM) as measured by SYBR green dye; assay type: functional, organism-based
[9] = test system: Plasmodium falciparum; test: ST_JUDE: Cytotoxicity against Plasmodium falciparum Dd2; assay type: functional, organism-based
[10] = test system: Plasmodium falciparum; test: ST_JUDE: Plasmodium falciparum 3D7 EC50 (uM) as measured by SYBR green dye; assay type: functional, organism-based
[11] = ST_JUDE: Cytotoxicity using luciferase to measure ATP as an indicator of the viability of human Burkitt''s lymphoma lymphoblast cells (Raji); assay type: toxicity, cell-based
[12] = ST_JUDE: Cytotoxicity using luciferase to measure ATP as an indicator of the viability of human epithelial hepatocellular carcinoma cells (HepG2); assay type: toxicity, cell-based
[13] = ST_JUDE: Cytotoxicity using luciferase to measure ATP as an indicator of the viability of human foreskin fibroblast cells (BJ); assay type: toxicity, cell-based
[14] = test system: Plasmodium falciparum; test: ST_JUDE: Cytotoxicity against Plasmodium falciparum V1/S; assay type: functional, organism-based
[15] = test system: Plasmodium falciparum; test: ST_JUDE: Cytotoxicity against Plasmodium falciparum SB-A6; assay type: functional, organism-based
[16] = test system: Plasmodium falciparum; test: ST_JUDE: Cytotoxicity against Plasmodium falciparum 3D7; assay type: functional, organism-based; outline: as §1

Compound	EC50 [1] [nM]	EC50 [2] [nM]	EC50 [3] [nM]	EC50 [4] [nM]	EC50 [5] [nM]	EC50 [6] [nM]	EC50 [7] [nM]	EC50 [8] [nM]	EC50 [9] [nM]	EC50 [10] [nM]	EC50 [11] [nM]	EC50 [12] [nM]	EC50 [13] [nM]	EC50 [14] [nM]	EC50 [15] [nM]	EC50 [16] [nM]
COc1ccc(O)c(CN2CCN(c3cc(C)ccc3C)CC2)c1	> 15200	992	> 35500	1230	566	> 19400	> 34000	488	741	1370	> 35500	> 35500	> 35500	660	1290	2200
Nc1ccc(-c2nc3cc(-c4ccc5[nH]c(-c6ccc(N)cc6)nc5c4)ccc3[nH]2)cc1	> 16400	201	> 38300	120	77.9	> 21000	2520	174	165	264	> 38300	8940	> 38300	154	108	221
N=c1n(CCN2CCCCC2)c2ccccc2n1CC(O)c1ccc(Cl)c(Cl)c1 (centres undefined)	> 22000	617	16000	1290	640	11500	4120	238	346	186	21000	6970	10400	1430	1270	503
CCN1CCN(Cc2c(O)ccc3c(=O)c(Oc4ccccc4C(C)C)c(C(F)(F)F)oc23)CC1	> 9980	69.6	> 23300	247	41.8	> 12800	> 22400	59.2	523	226	> 23300	> 23300	> 23300	102	335	223
CCOc1cc2c(cc1OCC)C(c1cc(C)c(O)c(C)c1)NCC2 (centres undefined)	> 22200	439	> 52000	2770	451	> 28500	14800	587	420	1830	> 52000	> 52000	> 52000	868	3000	1300
CCCO/C(O)=C1\C(C)=NC2=C(C(=O)CC(c3ccc(OC)cc3)C2)C1c1ccccc1Cl (centres undefined)	> 17900	160	> 41900	188	88.9	> 22900	5090	466	301	713	> 41900	> 41900	> 41900	173	167	373
COc1ccc(C2CC3=NC(C)=C(C(=O)OC(C)C)C(c4ccccc4OC)C3=C(O)C2)cc1OC (centres undefined)	> 19200	396	> 44800	637	240	11400	16400	997	812	1390	> 44800	> 44800	> 44800	434	367	711
CCOc1ccc(/C=C/c2nc(=O)c3ccccc3o2)cc1	> 17100	392	> 39900	> 10200	73.1	273	> 38300	128	307	188	> 39900	> 39900	> 39900	601	> 10200	345
COc1ccc(Nc2cc(C)nc(Nc3ccc(NS(=O)(=O)c4ccc(OC)cc4)cc3)n2)cc1	175	> 12900	30600	1690	> 12900	> 27600	5790	> 15000	1230	743	14300	17400	> 50300	> 12900	546	1030
Cc1ccc2c(c1)N(CCO)/C(=C/c1sc3ccccc3[n+]1C)S2	> 7160	330	> 16700	341	240	> 9160	5200	162	197	423	1780	> 16700	> 16700	394	468	250
CCOC(=O)C1(Cc2ccc(Cl)cc2)CCN(Cc2ccccc2O)CC1	> 24400	194	> 56900	559	548	> 31200	12300	106	445	457	> 56900	> 56900	> 56900	327	549	2000
CCOC(=O)C1(Cc2cccc(C(F)(F)F)c2)CCN(Cc2ccccc2O)CC1	> 17700	368	> 41300	743	726	> 22600	11700	57.6	345	389	> 41300	> 41300	> 41300	486	858	1330
Oc1ccc(Br)cc1CN1CCN(Cc2ccccc2)CC1	> 11600	401	> 27100	1750	848	> 14900	> 26000	419	776	867	> 27100	> 27100	> 27100	582	2050	1230
CCOc1ccc(Nc2nc(NCc3ccccc3)c3ccccc3n2)cc1	8.8	1440	8670	1070	> 10200	> 21700	5620	1540	651	1150	8220	4770	8410	1070	305	1140
C=CCN1C=CC=C/C1=C\c1sc2ccccc2[n+]1CC	12.2	1890	> 21600	2920	> 5540	> 11800	2670	1440	920	2310	2820	> 21600	> 21600	2000	1600	1290
Oc1ccc(C2NCc3ccccc3-n3cccc32)cc1Cl (centres undefined)	> 19700	395	> 46000	1770	1090	> 25200	> 44100	357	1380	1250	> 46000	> 46000	> 46000	360	2350	1490
Cc1ccc(NC(=O)C2c3ccccc3C(=O)N(CC(C)C)C2c2cccs2)cc1C (centres undefined)	> 17600	182	> 41200	182	3810	> 22600	6310	129	323	63.1	> 41200	> 41200	> 41200	348	232	208
CCOc1ccc(Nc2cc(C)c3ccc(O)cc3n2)cc1	> 22100	158	> 51700	504	233	> 28300	21700	153	629	483	34400	30400	> 51700	195	460	714
CC1=NC2=C(C(=O)CC(c3ccc(Cl)cc3)C2)C(c2ccc(F)cc2)/C1=C(\O)OC(C)C (centres undefined)	> 17000	436	> 39800	649	656	> 21800	1560	779	1300	775	> 39800	> 39800	> 39800	821	460	989
